The text below walks through data of ChEMBL document CHEMBL1138075 (Bioorg Med Chem Lett, 2006).

One experiment deals with Glutamate NMDA receptor. Put plainly: (§1) Displacement of L[3H]glutamate from GluR in rat brain synaptic membrane. In kind it is cell membranes. The method in brief: (§2)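 Competitive radioligand binding to glutamate receptors: displacement of L-[³H]glutamate from rat brain synaptic membranes, with test concentrations up to 100 μM.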
Experiment [1] concerns the target T1, Glutamate NMDA receptor (Rattus norvegicus) (UniProt P35439+Q00959+Q00960+Q00961+Q62645+Q8VHN2+Q9R1M7). As to the kind of experiment: Displacement of L[3H]glutamate from GluR in rat brain synaptic membrane up to 100 uM. The experiment is classed as cell membranes. The method in brief:
as §2

Experiment [2] concerns the target T1, Glutamate NMDA receptor (Rattus norvegicus). Described as §1. In kind it is cell membranes. The method in brief:
as §2

Experiment [3] shares this target. Put plainly: Protection of rat hippocampal neurons from NMDA excitotoxicity. Conditions: Hippocampus. In kind it is functional, tissue-based. The essentials:
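Neuronal death was induced in cultured rat hippocampal neurons by exposure to NMDA (100 µM), and neuronal survival was scored with test agent present.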

The subject of a further experiment is Hippocampal neurone. As to the kind of experiment: Protection of rat hippocampal neurons from oxygen-glucose deprivation. The experiment is classed as functional, tissue-based. Conditions: Hippocampus. The essentials: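 Cultured rat hippocampal neurons were subjected to oxygen-glucose deprivation injury, and neuronal survival was assessed with test agent present.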

The target in experiment [4] is T1, Glutamate NMDA receptor (Rattus norvegicus). Put plainly: Binding affinity to GluR in rat brain synaptic membranes at 100 uM.

As a reminder, the Ki is a measure of affinity in units of concentration, obtained from inhibition or displacement. Read a low Ki as higher affinity.

Active and inactive are the calls of the source. No cut-off for these calls is given here. Square brackets hold non-standard residues; d marks the D form. Peptide text beside a SMILES is read from it. Thz = O=C(O)[C@@H]1CSCN1

With `CC1(C)CC[C@H](C(=O)N[C@@H](CCC(=O)O)C(=O)O)N1C(=O)CN`, the Ki at Glutamate NMDA receptor was found to be 0.33 µM.
Take `CCC[C@@]1(C(=O)N[C@@H](CCC(=O)O)C(=O)O)CCCN1C(=O)CN`: the result in experiment [1] was inactive.
Take `CC1(C)CC[C@@H](C(=O)N[C@@H](CCC(=O)O)C(=O)O)N1C(=O)CN`: the Ki at Glutamate NMDA receptor came to 3.79 µM.
Still for that read-out and setting: the result for `C[C@@]1(C(=O)N[C@@H](CCC(=O)O)C(=O)O)CCCN1C(=O)CN` (stereo in doubt; 1) [TROFINETIDE] reads 31.2 µM.
Regarding `NCC(=O)N1CSC[C@H]1C(=O)N[C@@H](CCC(=O)O)C(=O)O` (H-Gly-[Thz]-Glu-OH), the outcome in experiment [2] was inactive.
On to `CC1(C)SC[C@@H](C(=O)N[C@@H](CCC(=O)O)C(=O)O)N1C(=O)CN`, for which the result in experiment [2] was inactive.
In the case of `NCC(=O)N1CCC[C@]12CCN([C@@H](CCC(=O)O)C(=O)O)C2=O`, the outcome in experiment [1] was inactive.
For `NCC(=O)N1CCC[C@H]1C(=O)N[C@H](CCC(=O)O)C(=O)O`, the result (in experiment [3]; in the experiment with Hippocampal neurone) was Active. In addition, the outcome in experiment [4] was inactive.
Turning to `NCC(=O)N1CCC[C@@H]1C(=O)N[C@@H](CCC(=O)O)C(=O)O`, the result (in experiment [3]; in the experiment with Hippocampal neurone) was Active. In addition, in experiment [4], the outcome was inactive.
